# Data reported in ChEMBL document CHEMBL3784969, “Pharmacokinetics of flutamide in patients with renal insufficiency” (Br J Clin Pharmacol, 1999).
# How the values were obtained:
# [1] = test system: Homo sapiens; test: Final time point in terminal phase in patient (3 patients) with renal insufficiency assessed as hydroxy flutamide at 250 mg, po administered as single dose by gas chromatography; format: ADME, organism-based; conditions: in vivo
# Method in brief: (§1)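 Males grouped by 24 h CLcr normalised to body surface area (>80, 50–80, 30–49, 5–29 ml min−1 1.73 m−2), fasted 10 h pre-dose and 4 h post-dose, given a single oral 250 mg flutamide dose. Plasma sampled 0–96 h; urine collected in blocks to 96 h. Flutamide and hydroxyflutamide measured by GC with electron-capture detection. Renal CL = Ae(0,96 h)/AUC(0,96 h); t1/2 = 0.693/λz.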
# [2] = Drug excretion in urine of patient (3 patients) with renal insufficiency assessed as hydroxy flutamide at 250 mg, po administered as single dose by gas chromatography; format: ADME, organism-based; conditions: human, in vivo; method in brief: as §1
# [3] = Tmax in patient (4 patients) with renal insufficiency at 250 mg, po administered as single dose by gas chromatography; format: ADME, organism-based; conditions: human, in vivo; method in brief: as §1
# [4] = AUC (0 to 96 hrs) in patient (4 patients) with renal insufficiency at 250 mg, po administered as single dose by gas chromatography; format: ADME, organism-based; parameters: time < 96 hr, dose 250 mg, route oral; conditions: human, in vivo
# [5] = test system: Homo sapiens; test: Final time point in terminal phase in patient (4 patients) with renal insufficiency at 250 mg, po administered as single dose by gas chromatography; format: ADME, organism-based; conditions: in vivo; method in brief: as §1
# [6] = test system: Homo sapiens; test: AUClast in patient (4 patients) with renal insufficiency at 250 mg, po assessed as hydroxy flutamide administered as single dose by gas chromatography; format: ADME, organism-based; parameters: dose 250 mg, time 0 - last, route oral; conditions: in vivo
# [7] = test system: Homo sapiens; test: Terminal half life in patient (4 patients) with renal insufficiency assessed as hydroxy flutamide at 250 mg, po administered as single dose by gas chromatography; format: ADME, organism-based; conditions: in vivo; method in brief: as §1
# [8] = Cmax in patient (6 patients) with renal insufficiency at 250 mg, po administered as single dose 4 hrs prior to hemodialysis treatment measured at starting time of dialysis and post dialysis treatment by gas chromatography; format: ADME, organism-based; parameters: dose 250 mg, route oral; conditions: human, in vivo
# [9] = test system: Homo sapiens; test: Final time point in terminal phase in patient (6 patients) with renal insufficiency at 250 mg, po administered as single dose 4 hrs prior to hemodialysis treatment measured at starting time of dialysis and post dialysis treatment by gas chromatography; format: ADME, organism-based; conditions: in vivo
# Method in brief: (§2)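 Group V haemodialysis males (CLcr <5 ml min−1 1.73 m−2). Single oral 250 mg flutamide (two 125 mg capsules) right after HD; after 14-day washout, same dose 4 h before HD lasting 2–4 h. Venous samples to 48 h, arterial/venous during HD, dialysate in hourly blocks. GC with 63Ni electron-capture detection. CL(HD) = dialysate Ae(HD)/arterial AUC(HD); renal CL = Ae(0,48)/AUC(0,48 h).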
# [10] = Drug recovery in dialysate of patient (6 patients) with renal insufficiency at 250 mg, po administered as single dose 4 hrs prior to hemodialysis treatment measured during dialysis treatment by gas chromatography; format: ADME, organism-based; conditions: human, in vivo; method in brief: as §2
# [11] = test system: Homo sapiens; test: AUC in patient with renal insufficiency at 250 mg, po administered first dose followed by 14 days wash out period and administered second dose 4 hrs prior to hemodialysis measured during hemodialysis treatment by gas chromatography; format: ADME, organism-based; conditions: in vivo; method in brief: as §2
# [12] = Cmax in patient (6 patients) with renal insufficiency at 250 mg, po administered as single dose by gas chromatography; format: ADME, organism-based; parameters: dose 250 mg, route oral; conditions: human, in vivo
# [13] = AUC (0 to 96 hrs) in patient (6 patients) with renal insufficiency at 250 mg, po administered as single dose by gas chromatography; format: ADME, organism-based; parameters: dose 250 mg, time < 96 hr, route oral; conditions: human, in vivo
# [14] = AUClast in patient (6 patients) with renal insufficiency at 250 mg, po administered as single dose by gas chromatography; format: ADME, organism-based; parameters: dose 250 mg, time 0 - last, route oral; conditions: human, in vivo
# [15] = test system: Homo sapiens; test: AUClast in patient (6 patients) with renal insufficiency at 250 mg, po assessed as hydroxy flutamide administered as single dose by gas chromatography; format: ADME, organism-based; parameters: dose 250 mg, time 0 - last, route oral; conditions: in vivo
# [16] = Drug excretion in urine of patient (6 patients) with renal insufficiency assessed as hydroxy flutamide at 250 mg, po administered as single dose by gas chromatography; format: ADME, organism-based; conditions: human, in vivo; method in brief: as §1
# [17] = test system: Homo sapiens; test: Renal clearance in patient (6 patients) with renal insufficiency assessed as hydroxy flutamide at 250 mg, po administered as single dose by gas chromatography; format: ADME, organism-based, Kidney; conditions: in vivo; method in brief: as §1
# [18] = Cmax in patient (7 patients) with renal insufficiency at 250 mg, po administered as single dose by gas chromatography; format: ADME, organism-based; parameters: dose 250 mg, route oral; conditions: human, in vivo
# [19] = test system: Homo sapiens; test: Clearance in patient with renal insufficiency at 250 mg, po administered first dose followed by 14 days wash out period and administered second dose 4 hrs prior to hemodialysis measured during hemodialysis treatment by gas chromatography; format: ADME, organism-based; conditions: in vivo; method in brief: as §2
# [20] = Elimination rate constant in patient with renal insufficiency at 250 mg, po administered first dose followed by 14 days wash out period and administered second dose 4 hrs prior to hemodialysis measured during hemodialysis treatment by gas chromatography; format: ADME, organism-based; conditions: human, in vivo; method in brief: as §2
# [21] = test system: Homo sapiens; test: Toxicity in patient with renal insufficiency assessed as dizziness at 250 mg, po administered as single dose; format: organism-based; conditions: in vivo
# Method in brief: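 26 male subjects in groups by 24 h creatinine clearance (normalized to body surface area): >80, 50–80, 30–49, 5–29, <5 ml min−1 1.73 m−2 on haemodialysis. Given as two 125 mg capsules after a 10 h fast, continued 4 h post-dose. Prescription drugs withheld for the same period. Subjects confined 12 h pre-dose to 48 h post-dose, with adverse events compared across renal-function groups.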
# [22] = test system: Homo sapiens; test: AUC (0 to infinity) in patient (7 patients) with renal insufficiency at 250 mg, po assessed as hydroxy flutamide administered as single dose by gas chromatography; format: ADME, organism-based; parameters: dose 250 mg, route oral, time infinity; conditions: in vivo
# [23] = test system: Homo sapiens; test: Final time point in terminal phase in patient (7 patients) with renal insufficiency assessed as hydroxy flutamide at 250 mg, po administered as single dose by gas chromatography; format: ADME, organism-based; conditions: in vivo; method in brief: as §1
# [24] = Drug excretion in urine of patient (7 patients) with renal insufficiency assessed as hydroxy flutamide at 250 mg, po administered as single dose by gas chromatography; format: ADME, organism-based; conditions: human, in vivo; method in brief: as §1
# [25] = Cmax in patient (3 patients) with renal insufficiency at 250 mg, po administered as single dose by gas chromatography; format: ADME, organism-based; parameters: dose 250 mg, route oral; conditions: human, in vivo
# [26] = Tmax in patient (3 patients) with renal insufficiency at 250 mg, po administered as single dose by gas chromatography; format: ADME, organism-based; conditions: human, in vivo; method in brief: as §1
# [27] = AUC (0 to 96 hrs) in patient (3 patients) with renal insufficiency at 250 mg, po administered as single dose by gas chromatography; format: ADME, organism-based; parameters: time < 96 hr, dose 250 mg, route oral; conditions: human, in vivo
# [28] = AUClast in patient (3 patients) with renal insufficiency at 250 mg, po administered as single dose by gas chromatography; format: ADME, organism-based; parameters: dose 250 mg, time 0 - last, route oral; conditions: human, in vivo
# [29] = Drug excretion in urine of patient (3 patients) with renal insufficiency at 250 mg, po administered as single dose by gas chromatography; format: ADME, organism-based; conditions: human, in vivo; method in brief: as §1
# [30] = Renal clearance in patient (3 patients) with renal insufficiency at 250 mg, po administered as single dose by gas chromatography; format: ADME, organism-based, Kidney; conditions: human, in vivo; method in brief: as §1
# [31] = test system: Homo sapiens; test: Cmax in patient (3 patients) with renal insufficiency assessed as hydroxy flutamide at 250 mg, po administered as single dose by gas chromatography; format: ADME, organism-based; parameters: dose 250 mg, route oral; conditions: in vivo
# [32] = test system: Homo sapiens; test: AUC (0 to 24 hrs) in patient (3 patients) with renal insufficiency assessed as hydroxy flutamide at 250 mg, po administered as single dose by gas chromatography; format: ADME, organism-based; parameters: dose 250 mg, time < 24 hr, route oral; conditions: in vivo
# [33] = test system: Homo sapiens; test: AUC (0 to 96 hrs) in patient (3 patients) with renal insufficiency at 250 mg, po assessed as hydroxy flutamide administered as single dose by gas chromatography; format: ADME, organism-based; parameters: dose 250 mg, time < 96 hr, route oral; conditions: in vivo
structure (smiles),measurement,setting,value
CC(C)C(=O)Nc1ccc([N+](=O)[O-])c(C(F)(F)F)c1 [FLUTAMIDE],Time,[1],52 h
same,Drug excretion,[2],132 µg
same,Tmax,[3],1 h
same,AUC(0-t) at 96 h,[4],107 ng·h/mL
same,Time,[5],5 h
same,AUClast,[6],6435 ng·h/mL
same,beta t1/2,[7],9 h
same,Cmax,[8],81 ng/mL
same,Time,[9],7 h
same,Drug recovery,[10],0 mg
same,AUC,[11],907.6 ng·h/mL
same,Cmax,[12],53.4 ng/mL
same,AUC(0-t) at 96 h,[13],96.4 ng·h/mL
same,AUC(0-t),[14],75.8 ng·h/mL
same,AUClast,[15],5476 ng·h/mL
same,Drug excretion,[16],118.3 µg
same,CL,[17],0.36 mL/min
same,Cmax,[18],20.9 ng/mL
same,CL,[19],21.4 mL/min
same,k el,[20],5.56e-05 s⁻¹
same,Activity,[21],15%
same,AUC,[22],4993 ng·h/mL
same,Time,[23],38.6 h
same,Drug excretion,[24],88.3 µg
same,Cmax,[25],41 ng/mL
same,Tmax,[26],2 h
same,AUC(0-t) at 96 h,[27],98 ng·h/mL
same,AUC(0-t),[28],74 ng·h/mL
same,Drug excretion,[29],14 µg
same,CL renal,[30],2 mL/min
same,Cmax,[31],902 ng/mL
same,AUC,[32],6166 ng·h/mL
same,AUC,[33],6907 ng·h/mL
